# Assay results as given in ChEMBL document CHEMBL1781892, “Microwave assisted synthesis and structure-activity relationship of 4-hydroxy-N'-[1-phenylethylidene]-2H/2-methyl-1,2-benzothiazine-3-carbohydrazide 1,1-dioxides as anti-microbial agents” (2011).
# Legend:
# Type in all cases: functional
# Curvularia australiensis [1] = assay: Antifungal activity against Drechslera australiensis using 1 x 10^5 spore/100 uL assessed as 99.5% fungal killing of original inoculum after 72 hrs by microdilution method
# Trichoderma viride [2] = assay: Antifungal activity against Trichoderma viride using 1 x 10^5 spore/100 uL after 72 hrs by microdilution method
# Aspergillus niger [3] = assay: Antifungal activity against Aspergillus niger using 1 x 10^5 spore/100 uL assessed as 99.5% fungal killing of original inoculum after 72 hrs by microdilution method
# Aspergillus fumigatus [4] = assay: Antifungal activity against Aspergillus fumigatus using 1 x 10^5 spore/100 uL assessed as 99.5% fungal killing of original inoculum after 72 hrs by microdilution method
# Trichoderma viride [5] = assay: Antifungal activity against Trichoderma viride using 1 x 10^5 spore/100 uL assessed as 99.5% fungal killing of original inoculum after 72 hrs by microdilution method
# Curvularia australiensis [6] = assay: Antifungal activity against Drechslera australiensis using 1 x 10^5 spore/100 uL after 72 hrs by microdilution method
# [7] = Antifungal activity against Trichoderma reesei using 1 x 10^5 spore/100 uL assessed as 99.5% fungal killing of original inoculum after 72 hrs by microdilution method
# [8] = Antifungal activity against Trichoderma reesei using 1 x 10^5 spore/100 uL after 72 hrs by microdilution method
# How it was run: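 Spores washed from malt agar cultures with sterile 0.85% saline plus 0.1% Tween 80, adjusted to about 1.0×10^5 per 100 µl well. Compounds from a 1 mg/ml DMSO stock were serially diluted in malt broth with inoculum in 96-well plates and incubated 72 h at 28 °C. MIC is the lowest concentration with no visible growth under a binocular microscope. DMSO served as negative control.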
# Aspergillus flavus [9] = assay: Antifungal activity against Aspergillus flavus using 1 x 10^5 spore/100 uL after 72 hrs by microdilution method
# Aspergillus flavus [10] = assay: Antifungal activity against Aspergillus flavus using 1 x 10^5 spore/100 uL assessed as 99.5% fungal killing of original inoculum after 72 hrs by microdilution method
# Aspergillus fumigatus [11] = assay: Antifungal activity against Aspergillus fumigatus using 1 x 10^5 spore/100 uL after 72 hrs by microdilution method
# Aspergillus niger [12] = assay: Antifungal activity against Aspergillus niger using 1 x 10^5 spore/100 uL after 72 hrs by microdilution method
# Staphylococcus aureus = assay: Antibacterial activity against Staphylococcus aureus using 1 x 10^4 CFU/ml inoculum after 24 hrs by microdilution method
# Bacillus thuringiensis = assay: Antibacterial activity against Bacillus thuringiensis using 1 x 10^4 CFU/ml inoculum after 24 hrs by microdilution method
# Escherichia coli = assay: Antibacterial activity against Escherichia coli using 1 x 10^4 CFU/ml inoculum after 24 hrs by microdilution method
# Pseudomonas aeruginosa = assay: Antibacterial activity against Pseudomonas aeruginosa using 1 x 10^4 CFU/ml inoculum after 24 hrs by microdilution method
# Bacillus cereus = assay: Antibacterial activity against Bacillus cereus using 1 x 10^4 CFU/ml inoculum after 24 hrs by microdilution method
# Bacillus subtilis = assay: Antibacterial activity against Bacillus subtilis using 1 x 10^4 CFU/ml inoculum after 24 hrs by microdilution method
SMILES,MFC (Curvularia australiensis [1]) [×10⁻² umol],MIC (Trichoderma viride [2]) [×10⁻² umol],MFC (Aspergillus niger [3]) [×10⁻² umol],MFC (Aspergillus fumigatus [4]) [×10⁻² umol],MFC (Trichoderma viride [5]) [×10⁻² umol],MIC (Curvularia australiensis [6]) [×10⁻² umol],MFC [7] [×10⁻² µmol],MIC [8] [×10⁻² µmol],MIC (Aspergillus flavus [9]) [×10⁻² umol],MFC (Aspergillus flavus [10]) [×10⁻² umol],MIC (Aspergillus fumigatus [11]) [×10⁻² umol],MIC (Aspergillus niger [12]) [×10⁻² umol],MIC (Staphylococcus aureus) [×10⁻² umol],MIC (Bacillus thuringiensis) [×10⁻² umol],MIC (Escherichia coli) [×10⁻² umol],MIC (Pseudomonas aeruginosa) [×10⁻² umol],MIC (Bacillus cereus) [×10⁻² umol],MIC (Bacillus subtilis) [×10⁻² umol]
C/C(=N\NC(=O)C1=C(O)c2ccccc2S(=O)(=O)N1C)c1ccccc1Br,151.7,75.4,186,163.6,149.9,76.2,151,74.5,89.4,168.5,83.6,93.1,–,–,–,–,–,–
NNC(=O)C1=C(O)c2ccccc2S(=O)(=O)N1,>200,>100,>200,>200,>200,>100,> 200,> 100,>100,>200,>100,>100,–,–,–,–,–,–
C/C(=N\NC(=O)C1=C(O)c2ccccc2S(=O)(=O)N1C)c1ccc(Cl)cc1,128.6,67.2,166.4,143.6,134.4,64.3,124,62.2,81.7,162.3,72.6,82,30.9,12.3,31,32.3,11,11.6
C/C(=N\NC(=O)C1=C(O)c2ccccc2S(=O)(=O)N1C)c1ccccc1Cl,126.5,66.5,167.9,144.6,133.1,63.6,119,61.1,87.1,170.2,76.1,88.6,30.7,12,31.7,32.6,10.8,11
C/C(=N\NC(=O)C1=C(O)c2ccccc2S(=O)(=O)N1)c1ccccc1Br,158.4,75.6,186.8,157.3,142.4,76.3,147,74.8,90,177.7,83.8,93.2,–,–,–,–,–,–
C/C(=N\NC(=O)C1=C(O)c2ccccc2S(=O)(=O)N1C)c1ccc(Br)cc1,148.4,74.3,>200,177,139.4,77.3,142,74.6,93.4,189.8,85.5,96,–,–,–,–,–,–
c1ccc(-c2ccc(C(c3ccccc3)n3ccnc3)cc2)cc1 (stereo unspecified) [BIFONAZOLE],75,64,64,64,80,57.5,78,60.2,48,64,48,48,–,–,–,–,–,–
C/C(=N\NC(=O)C1=C(O)c2ccccc2S(=O)(=O)N1)c1ccc(Cl)cc1Cl,123.9,62.9,149,142.5,125.7,62,119,59.4,71.8,143.5,67.4,74.6,–,–,–,–,–,–
CN1C(C(=O)NN)=C(O)c2ccccc2S1(=O)=O,>200,>100,>200,>200,>200,>100,> 200,> 100,>100,>200,>100,>100,–,–,–,–,–,–
C/C(=N\NC(=O)C1=C(O)c2ccccc2S(=O)(=O)N1)c1ccc(Br)cc1,143.9,74.4,188.5,191,188.2,77.5,130,74.9,93.7,173.2,85.7,96.4,–,–,–,–,–,–
C/C(=N\NC(=O)C1=C(O)c2ccccc2S(=O)(=O)N1C)c1ccc(Cl)cc1Cl,122.7,62.7,148.3,134.7,125,61.5,118,59.1,71.6,143.1,67.3,74.2,–,–,–,–,–,–
C/C(=N\NC(=O)C1=C(O)c2ccccc2S(=O)(=O)N1)c1ccc(Cl)c(Cl)c1,123.4,61.3,150.2,136.2,118.7,61.8,108,59.2,75.2,150.3,68.1,75.2,–,–,–,–,–,–
C/C(=N\NC(=O)C1=C(O)c2ccccc2S(=O)(=O)N1C)c1ccc(Cl)c(Cl)c1,122.6,61.2,149.5,136.3,122.5,61.5,158,59,75,150,68.1,75,–,–,–,–,–,–
C/C(=N\NC(=O)C1=C(O)c2ccccc2S(=O)(=O)N1)c1ccccc1Cl,125.1,66.8,179.1,150.4,123.9,63.8,123,61.4,87.3,164.6,76.2,89.6,31.3,12.1,32.5,–,11.5,11.4
CN[C@@H]1[C@H](O[C@H]2[C@H](O[C@H]3[C@H](O)[C@@H](O)[C@H](N=C(N)N)[C@@H](O)[C@@H]3N=C(N)N)O[C@@H](C)[C@]2(O)C=O)O[C@@H](CO)[C@H](O)[C@H]1O [STREPTOMYCIN],–,–,–,–,–,–,–,–,–,–,–,–,16.5,4.4,16.5,16.5,4.3,4.2
